Test results taken from PMC6970276 (OncoTargets and therapy, 2020).

Legend:
[1] = Biodistribution in tumor-bearing nude mice; format: in vivo; settings: for tissue uptake at 4 h / tissue uptake at 12 h / tissue uptake at 24 h / tissue uptake at 48 h: female, nude, mouse, iv, 1.85 MBq, total radioactivity; for Tumor/Blood: ratio, n=3
How it was run: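 Female nude mice bearing subcutaneous K1 tumours (5 × 10^6 cells, right forelimb), used once tumours exceeded 1 cm3. The 177Lu-labelled test compound (1.85 MBq in 100 μL) was injected into the tail vein, n = 3 per time point. Mice were killed at 4, 12, 24 and 48 h. Blood, tumour and organs (including brain, bone, heart) were weighed and gamma-counted. %ID/g = tissue counts/(injected counts × tissue mass) × 100%.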

K1 cells = assay: In vitro retention assay in K1 cells; format: cell-based; settings: 6 hrs loading, medium replaced, 2, 4, 6 and 8 hrs, γ-counter
K1 xenografts [2] = assay: SPECT/CT imaging of K1 xenografts; format: in vivo, nude mice; settings: SPECT ROI, 24h after tail vein injection of 37 MBq; tumor-bearing mouse
How it was run: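 Female nude mice bearing K1 xenografts (over 1 cm3) received 37 MBq of the 177Lu-labelled test compound in 100 μL by tail vein. Static SPECT/CT imaging at 4, 12, 24 and 48 h, prone: high-energy collimation, 113 and 208 keV peaks, 256 × 256 matrix, 10-min acquisitions. T/NT was calculated from regions of interest. CT fusion was done at the clearest time point.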

[3] = Stability test of purified probes in human serum; format: in vitro ADME; settings: 48 h, purified probe, radio-TLC, saline/acetone 1:1, Figure 2
How it was run: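 Purified 177Lu-labelled probes were held at room temperature and in human serum. Radiochemical purity was sampled at 1, 4, 12, 24 and 48 h by radio-TLC, developed in saline/acetone 1:1 (v/v) and read on a TLC imaging scanner.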

K1 xenografts [4] = assay: Therapeutic evaluation in tumor-bearing nude mice; format: in vivo
How it was run: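 K1 xenograft-bearing nude mice, randomised into three groups (n = 5). Each group received tail-vein injections (100 μL) every 4 days, three times: radiolabelled test compound (11.1 MBq/5 μg), unlabelled test compound (5 μg) or 0.9% saline. Followed for 45 days. Tumour volume = a × b²/2 (long, short diameters). Growth curves compared by repeated-measures analysis, survival by log-rank test.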

`Cc1cn(CC(=O)N(CCNC(=O)COCCOCCNC(=O)COCCOCCNC(=O)CN2CCN(CC(=O)O)CCN(CC(=O)O)CCN(CC(=O)O)CC2)CC(=O)NCCN(CC(=O)NCCN(CC(=O)NCCN(CC(=O)NCCN(CC(=O)NCCN(CC(=O)NCCN(CC(=O)NCCN(CC(=O)NCCN(CC(=O)NCCN(CC(N)=O)C(=O)Cn2cnc3c(N)ncnc32)C(=O)Cn2cnc3c(N)ncnc32)C(=O)Cn2cnc3c(=O)[nH]c(N)nc32)C(=O)Cn2cnc3c(N)ncnc32)C(=O)Cn2ccc(N)nc2=O)C(=O)Cn2cnc3c(=O)[nH]c(N)nc32)C(=O)Cn2cc(C)c(=O)[nH]c2=O)C(=O)Cn2cnc3c(=O)[nH]c(N)nc32)C(=O)Cn2cnc3c(N)ncnc32)c(=O)[nH]c1=O` [^177Lu-asPNA, ^177Lu-DOTA-anti-CITED1-PNA, metal not drawn] showed a tissue uptake at 4 h ([1]; bone) of 2.58 ± 0.63 %ID/g, a tissue uptake at 12 h ([1]; bone) of 1.51 ± 0.55 %ID/g and a tissue uptake at 24 h ([1]; bone) of 1.03 ± 0.68 %ID/g. For the same molecule, the tissue uptake at 48 h ([1]; bone) was 0.52 ± 0.23 %ID/g, the tissue uptake at 4 h ([1]; brain) was 1.53 ± 0.68 %ID/g and the tissue uptake at 12 h ([1]; brain) was 0.42 ± 0.36 %ID/g. The tissue uptake at 24 h ([1]; brain) was 0.39 ± 0.77 %ID/g, the tissue uptake at 48 h ([1]; brain) was 0.33 ± 0.59 %ID/g and the tissue uptake at 4 h ([1]; heart) was 3.67 ± 0.82 %ID/g. The tissue uptake at 12 h ([1]; heart) was 3.33 ± 0.25 %ID/g, the tissue uptake at 24 h ([1]; heart) was 1.53 ± 0.36 %ID/g and the tissue uptake at 48 h ([1]; heart) was 0.54 ± 0.39 %ID/g. It also gave a tissue uptake at 4 h ([1]; intestines) of 4.92 ± 0.45 %ID/g, a tissue uptake at 12 h ([1]; intestines) of 3.17 ± 1.5 %ID/g and a tissue uptake at 24 h ([1]; intestines) of 3.03 ± 0.87 %ID/g. For the same molecule, the tissue uptake at 48 h ([1]; intestines) was 0.85 ± 0.27 %ID/g, the tissue uptake at 4 h ([1]; kidney) was 13.8 ± 1.46 %ID/g and the tissue uptake at 12 h ([1]; kidney) was 5.96 ± 1.32 %ID/g. It also gave a tissue uptake at 24 h ([1]; kidney) of 2.06 ± 0.49 %ID/g, a tissue uptake at 48 h ([1]; kidney) of 0.87 ± 0.41 %ID/g and a tissue uptake at 4 h ([1]; liver) of 13.2 ± 1.26 %ID/g. For the same molecule, the tissue uptake at 12 h ([1]; liver) was 2.42 ± 0.13 %ID/g, the tissue uptake at 24 h ([1]; liver) was 1.81 ± 0.41 %ID/g and the tissue uptake at 48 h ([1]; liver) was 1.53 ± 0.23 %ID/g. It also gave a tissue uptake at 4 h ([1]; lung) of 4.21 ± 0.27 %ID/g, a tissue uptake at 12 h ([1]; lung) of 1.86 ± 0.87 %ID/g and a tissue uptake at 24 h ([1]; lung) of 1.66 ± 0.52 %ID/g. It also gave a tissue uptake at 48 h ([1]; lung) of 1.07 ± 0.41 %ID/g, a tissue uptake at 4 h ([1]; muscle) of 2.13 ± 0.37 %ID/g and a tissue uptake at 12 h ([1]; muscle) of 1.21 ± 0.69 %ID/g. For the same molecule, the tissue uptake at 24 h ([1]; muscle) was 0.99 ± 0.21 %ID/g, the tissue uptake at 48 h ([1]; muscle) was 0.75 ± 0.18 %ID/g and the tissue uptake at 4 h ([1]; spleen) was 11 ± 1.07 %ID/g. The tissue uptake at 12 h ([1]; spleen) was 4.62 ± 0.58 %ID/g, the tissue uptake at 24 h ([1]; spleen) was 2.07 ± 0.62 %ID/g and the tissue uptake at 48 h ([1]; spleen) was 1.14 ± 0.14 %ID/g. For the same molecule, the tissue uptake at 4 h ([1]; stomach) was 4.92 ± 0.26 %ID/g, the tissue uptake at 12 h ([1]; stomach) was 2.34 ± 0.42 %ID/g and the tissue uptake at 24 h ([1]; stomach) was 2.05 ± 1.03 %ID/g. The tissue uptake at 48 h ([1]; stomach) was 0.58 ± 0.27 %ID/g, the tissue uptake at 4 h ([1]; tumor) was 5.78 ± 0.87 %ID/g and the tissue uptake at 12 h ([1]; tumor) was 5.47 ± 1.03 %ID/g. It also gave a tissue uptake at 24 h ([1]; tumor) of 4.93 ± 0.47 %ID/g, a tissue uptake at 48 h ([1]; tumor) of 3.05 ± 0.66 %ID/g and a tissue uptake at 4 h ([1]; whole blood) of 9.45 ± 1.1 %ID/g. It also gave a tissue uptake at 12 h ([1]; whole blood) of 5.76 ± 0.46 %ID/g, a tissue uptake at 24 h ([1]; whole blood) of 1.98 ± 0.41 %ID/g and a tissue uptake at 48 h ([1]; whole blood) of 1.77 ± 0.99 %ID/g. For the same molecule, the Tumor/Blood ([1]; 4h after tail vein injection of 1.85 MBq, tumor-bearing nude mice) was 0.61±1.24, the Tumor/Blood ([1]; 12h after tail vein injection of 1.85 MBq, tumor-bearing nude mice) was 0.95±0.97 and the “blood-brain barrier passage (brain tissue uptake)” value ([1]; tumor-bearing nude mice, from radioactive marker uptake in brain tissue) was “could not cross the blood-brain barrier”. The cellular retention (K1 cells) was “remains in these cells for an extended period of time”, the “T/NT (target/non-target) value” (K1 xenografts [2]) was 5.11 and the “Radiochemical purity (%)” value [3] was “above 91%”. The “tumor growth rate and volume vs asPNA and saline groups” value (K1 xenografts [4]; 18 days after injection, n = 5, volume a × b^2/2) was “about two-fold smaller” and the “median survival time longer than those of the other two groups” value (K1 xenografts [4]; vs asPNA and saline groups, n = 5) was “at least 13 days”.
